Data on 33 molecules can be found in ChEMBL document CHEMBL1153209, “Synthesis and biological activity of a potent and orally bioavailable SCD inhibitor (MF-438)” (Bioorg Med Chem Lett, 2010).

Each structure is given as a SMILES string.

In one data set the target is T1, Acyl-CoA desaturase 1 (Rattus norvegicus, UniProt P07308).
T1 sequence (P07308 whole entry): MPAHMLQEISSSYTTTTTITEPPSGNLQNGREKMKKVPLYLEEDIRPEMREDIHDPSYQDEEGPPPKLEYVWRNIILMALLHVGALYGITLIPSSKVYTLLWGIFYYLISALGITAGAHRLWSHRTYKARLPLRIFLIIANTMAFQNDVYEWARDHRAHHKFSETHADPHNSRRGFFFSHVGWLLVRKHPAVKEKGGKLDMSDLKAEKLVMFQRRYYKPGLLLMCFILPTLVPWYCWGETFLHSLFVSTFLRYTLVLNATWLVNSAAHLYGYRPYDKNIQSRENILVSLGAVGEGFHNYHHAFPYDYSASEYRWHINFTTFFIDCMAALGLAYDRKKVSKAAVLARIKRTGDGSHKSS
The data set can be described thus: Inhibition of SCD1 in rat liver microsomes. Also noted: species or system Microsome.

A short description of data set [1]: Half life in rat at 10 mg/kg, po or 2 mg/kg, iv. The data set is classed as ADME, organism-based. The note with it: in vivo. An outline of the steps:
(§1)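 Rats dosed 10 mg/kg PO and 2 mg/kg IV; plasma concentration sampled over time for parent and its acid metabolite; each time point is the average of two animals.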

The target of data set [2] is T2, Cytochrome P450 3A4 (Homo sapiens, UniProt P08684). Nature of the data set: Inhibition of CYP3A4. The data set is classed as ADME.
T2 sequence (P08684 whole entry): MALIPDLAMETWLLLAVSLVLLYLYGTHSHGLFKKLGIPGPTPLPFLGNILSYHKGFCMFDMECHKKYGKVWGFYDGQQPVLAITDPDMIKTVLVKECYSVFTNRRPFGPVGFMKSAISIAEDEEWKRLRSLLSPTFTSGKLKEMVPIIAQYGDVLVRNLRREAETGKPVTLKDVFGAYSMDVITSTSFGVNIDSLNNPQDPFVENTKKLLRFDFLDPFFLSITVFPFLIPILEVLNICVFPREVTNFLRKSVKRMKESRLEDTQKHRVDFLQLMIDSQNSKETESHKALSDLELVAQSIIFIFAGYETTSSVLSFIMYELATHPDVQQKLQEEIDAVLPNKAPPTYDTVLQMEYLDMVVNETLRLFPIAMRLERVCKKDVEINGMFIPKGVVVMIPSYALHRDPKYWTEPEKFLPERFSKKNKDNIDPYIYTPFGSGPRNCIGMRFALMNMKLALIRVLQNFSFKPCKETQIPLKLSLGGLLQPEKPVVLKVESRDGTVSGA
Data set [3] addresses T3, Cytochrome P450 2D6 (Homo sapiens, UniProt P10635). The data set can be described thus: Inhibition of CYP2D6. The data set is classed as ADME.
A short description of data set [4]: Bioavailability in rat at 10 mg/kg, po or 2 mg/kg, iv. The data set is classed as ADME, organism-based. Conditions: in vivo; call rule not given here. An outline of the steps:
as §1

Data set [5] is described as follows: Half life in mouse. The data set is classed as ADME, organism-based. Conditions: in vivo.
For data set [6], the target named is T2, Cytochrome P450 3A4. The data set can be described thus: Inhibition of CYP3A4 up to 30 uM. The data set is classed as ADME.
For data set [7], the system named is Mus musculus. The data set can be described thus: Inhibition of stearoyl-CoA […] in high-carbohydrate diet-fed mouse liver dosed orally assessed as conversion of [14C]stearic acid to [14C]oleic acid. The note with it: po. The data set is classed as functional. In a few lines: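 Mice on a high-carbohydrate diet given compound PO, then IV 14C-stearic acid tracer 1 h later; livers collected 2 h after tracer and lipids analysed.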

For data set [8], the system named is Mus musculus. Nature of the data set: Toxicity in diet-induced obese chronic po dosed mouse. Conditions: in vivo.
Data set [9] in a line: Oral bioavailability in rat. The data set is classed as ADME, organism-based. Conditions: in vivo.
For data set [10], the target named is T3, Cytochrome P450 2D6. Nature of the data set: Inhibition of CYP2D6 up to 30 uM. The data set is classed as ADME.
Data set [11] can be described thus: Oral bioavailability in mouse. Conditions: in vivo. The data set is classed as ADME, organism-based.
Data set [12] deals with Mus musculus. The data set can be described thus: Toxicity in DIO mouse assessed as alopecia at 5 mg/kg qd for 1 week. Conditions: in vivo, 168 h. The data set is classed as organism-based. Also noted: dose 5 mg/kg.
The nature of data set [13]: Half life in rat. The note with it: in vivo. The data set is classed as ADME, organism-based.
Data set [14] has as its system Mus musculus. Nature of the data set: Toxicity in DIO mouse assessed as partial eye closure at 5 mg/kg qd for 1 week. Conditions: in vivo, 168 h. The data set is classed as organism-based. Also noted: dose 5 mg/kg.
Data set [15] can be described thus: AUC in rat at 2 mg/kg, iv. The data set is classed as ADME, organism-based. Also noted: dose 2 mg/kg, route intravenous. The note with it: plasma. An outline of the steps:
as §1

Data set [16] is described as follows: AUC in rat at 10 mg/kg, po. The data set is classed as ADME, organism-based. Also noted: dose 10 mg/kg, route oral. The note with it: plasma. In a few lines: as §1
A further data set relates to Rattus norvegicus. Nature of the data set: Stability in rat assessed as AUC of 6-(4-(2-(trifluoromethyl)phenoxy)piperidin-1-yl)pyridazine-3-carboxylic acid at 10 mg/kg, po. On the set-up: dose 10 mg/kg, route oral. The note with it: in vivo. The data set is classed as ADME, organism-based. In a few lines:
as §1

T3 sequence (P10635 whole entry): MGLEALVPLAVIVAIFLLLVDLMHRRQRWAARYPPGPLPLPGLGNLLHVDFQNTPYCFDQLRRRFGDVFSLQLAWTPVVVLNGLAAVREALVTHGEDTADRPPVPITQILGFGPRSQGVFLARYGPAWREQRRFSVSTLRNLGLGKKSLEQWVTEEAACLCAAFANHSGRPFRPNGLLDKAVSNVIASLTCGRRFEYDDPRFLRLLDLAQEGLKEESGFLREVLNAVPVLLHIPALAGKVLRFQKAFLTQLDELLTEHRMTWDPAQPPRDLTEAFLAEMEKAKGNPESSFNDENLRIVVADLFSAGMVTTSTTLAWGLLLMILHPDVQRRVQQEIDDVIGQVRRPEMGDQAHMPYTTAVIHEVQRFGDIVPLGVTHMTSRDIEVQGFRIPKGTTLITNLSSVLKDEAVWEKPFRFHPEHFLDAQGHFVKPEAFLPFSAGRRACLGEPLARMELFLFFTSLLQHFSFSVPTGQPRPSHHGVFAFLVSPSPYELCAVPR

Regarding `O=C(NCCC1CC1)c1ccc(N2CCC(Oc3ccccc3C(F)(F)F)CC2)nn1`, the IC50 – broadly, the point on the concentration scale where inhibition reaches its midpoint – at Acyl-CoA desaturase 1 amounted to 0.014 µM.

On to `Cc1ccccc1OC1CCN(c2ccc(-n3ccnc3)nn2)CC1`, for which the concentration for half-maximal inhibition (IC50) at Acyl-CoA desaturase 1 was determined as 0.039 µM.

Molecule `CCc1ccccc1OC1CCN(c2ccc(-n3ccnc3)nn2)CC1` came in with a concentration for half-maximal inhibition (IC50) against Acyl-CoA desaturase 1 of 0.004 µM.

Take `c1cn(-c2ccc(N3CCC(Oc4ccc5c(c4)CCC5)CC3)nn2)cn1`: the IC50 against Acyl-CoA desaturase 1 was 0.062 µM.

`Cc1nnc(-c2ccc(N3CCC(Oc4ccccc4C(F)(F)F)CC3)nn2)o1` displayed a half-maximal inhibitory concentration (IC50) against Acyl-CoA desaturase 1 of 0.006 µM.

`Brc1cccc(OC2CCN(c3ccc(-n4ccnc4)nn3)CC2)c1` gave a 50% inhibitory concentration (IC50) against Acyl-CoA desaturase 1 of 0.023 µM.

As for `Cc1cccc(OC2CCN(c3ccc(-n4ccnc4)nn3)CC2)c1`, the IC50 on Acyl-CoA desaturase 1 is 0.251 µM.

With `CC(C)(C)c1nnc(-c2ccc(N3CCC(Oc4ccccc4C(F)(F)F)CC3)nn2)o1`, half-maximal inhibition against Acyl-CoA desaturase 1 (IC50) required 0.98 µM.

The molecule `Cc1ccc(OC2CCN(c3ccc(-n4ccnc4)nn3)CC2)cc1` had an IC50 against Acyl-CoA desaturase 1 of 0.527 µM.

As to `O=C(O)c1ccc(N2CCC(Oc3ccccc3C(F)(F)F)CC2)nn1`, the IC50 against Acyl-CoA desaturase 1 is 10 µM.

Turning to `OCc1nnc(-c2ccc(N3CCC(Oc4ccccc4C(F)(F)F)CC3)nn2)s1`, at Acyl-CoA desaturase 1, the concentration for half-maximal inhibition (IC50) turned out to be 0.0032 µM.

On Acyl-CoA desaturase 1, `Brc1ccccc1OC1CCN(c2ccc(-n3ccnc3)nn2)CC1` displayed a half-maximal inhibitory concentration (IC50) of 0.005 µM.

The molecule `COc1ccccc1OC1CCN(c2ccc(-n3ccnc3)nn2)CC1` came in with a concentration for half-maximal inhibition (IC50) at Acyl-CoA desaturase 1 of 0.543 µM.

On Acyl-CoA desaturase 1, `c1cc(OC2CCN(c3ccc(-n4ccnc4)nn3)CC2)c2cc[nH]c2c1` had a 50% inhibitory concentration (IC50) of 0.162 µM.

At Acyl-CoA desaturase 1, `O=C(NCCC1CC1)c1ccc(N2CCN(C(=O)c3ccccc3C(F)(F)F)CC2)nn1` returned a concentration for half-maximal inhibition (IC50) of 0.322 µM.

`FC(F)(F)c1ccccc1OC1CCN(c2ccc(-n3ccnc3)nn2)CC1`: in data set [1], the half-life – broadly, the time in which the quantity being followed falls by half – was 1.2 h. In addition, the IC50 on Acyl-CoA desaturase 1 came out at 0.004 µM; on Cytochrome P450 3A4 [2], 0.4 µM; against Cytochrome P450 2D6 [3] it was 0.3 µM. In [4], the bioavailability – broadly, dose-corrected exposure relative to a reference, in per cent – amounted to 53%.

Consider `CC(=O)c1ccccc1OC1CCN(c2ccc(-n3ccnc3)nn2)CC1`, for which it took 0.034 µM to reach half-maximal inhibition at Acyl-CoA desaturase 1 (IC50).

Regarding `FC(F)(F)c1cccc(OC2CCN(c3ccc(-n4ccnc4)nn3)CC2)c1`, on Acyl-CoA desaturase 1, the IC50 turned out to be 0.019 µM.

Regarding `CC(C)Cc1nnc(-c2ccc(N3CCC(Oc4ccccc4C(F)(F)F)CC3)nn2)o1`, half-maximal inhibition on Acyl-CoA desaturase 1 (IC50) was put at 0.015 µM.

For the molecule `CCc1cccc(OC2CCN(c3ccc(-n4ccnc4)nn3)CC2)c1`, the concentration for half-maximal inhibition (IC50) at Acyl-CoA desaturase 1 was found to be 0.038 µM.

With `CC(C)Cc1nnc(-c2ccc(N3CCC(Oc4ccccc4C(F)(F)F)CC3)nn2)s1`, inhibition at Acyl-CoA desaturase 1 was half-maximal at 0.037 µM (IC50).

Regarding `Cc1nnc(-c2ccc(N3CCC(Oc4ccccc4C(F)(F)F)CC3)nn2)s1`, the half-life is 6.4 h in data set [5] and 6 h in [13]. The molecule also returned an IC50 against Acyl-CoA desaturase 1 of 0.0023 µM. Besides, the “inhibition (INH)” value against Cytochrome P450 3A4 [6] and at Cytochrome P450 2D6 [10] was “Not Active” each time. Further, the ED50 with Mus musculus [7] was found to be 1 mg/kg. Besides, the Activity entry with Mus musculus [8], in the data set with Mus musculus [12] and with Mus musculus [14] was “Toxic” in each case. In addition, the bioavailability in data set [9] was found to be 38%; in data set [11], 73%.

As to `FC(F)(F)c1ccc(OC2CCN(c3ccc(-n4ccnc4)nn3)CC2)cc1`, the half-maximal inhibitory concentration (IC50) against Acyl-CoA desaturase 1 came to 0.371 µM.

`FC(F)(F)c1ccccc1OC1CCN(c2ccc(-c3nnco3)nn2)CC1` returned an IC50 on Acyl-CoA desaturase 1 of 0.022 µM.

As for `CC(C)c1nnc(-c2ccc(N3CCC(Oc4ccccc4C(F)(F)F)CC3)nn2)o1`, at Acyl-CoA desaturase 1, it took 0.0039 µM to reach half-maximal inhibition (IC50).

For the molecule `N#Cc1ccccc1OC1CCN(c2ccc(-n3ccnc3)nn2)CC1`, on Acyl-CoA desaturase 1, the midpoint of inhibition, the IC50, lay at 0.236 µM.

In data set [1], `NC(=O)c1ccc(N2CCC(Oc3ccccc3C(F)(F)F)CC2)nn1` had a half-life of 0.54 h. Further, the exposure (AUC) (commonly the area under the concentration-time curve, a measure of exposure) was 1900 nM·h in data set [15], 900 nM·h in data set [16] and 179000 nM·h in the data set on Rattus norvegicus. The same molecule returned a concentration for half-maximal inhibition (IC50) against Acyl-CoA desaturase 1 of 0.016 µM. The molecule further had a bioavailability in data set [4] of 10%.

The molecule `c1cc2c(c(OC3CCN(c4ccc(-n5ccnc5)nn4)CC3)c1)CCC2` registered an IC50 against Acyl-CoA desaturase 1 of 0.01 µM.

On Acyl-CoA desaturase 1, `c1ccc(OC2CCN(c3ccc(-n4ccnc4)nn3)CC2)cc1` returned a concentration for half-maximal inhibition (IC50) of 1.89 µM.

Molecule `CC(C)(C)c1nnc(-c2ccc(N3CCC(Oc4ccccc4C(F)(F)F)CC3)nn2)s1` displayed a concentration for half-maximal inhibition (IC50) against Acyl-CoA desaturase 1 of 0.71 µM.

For `OCc1nnc(-c2ccc(N3CCC(Oc4ccccc4C(F)(F)F)CC3)nn2)o1`, the IC50 against Acyl-CoA desaturase 1 was 0.0029 µM.

In turn, `Oc1nnc(-c2ccc(N3CCC(Oc4ccccc4C(F)(F)F)CC3)nn2)s1` showed a 50% inhibitory concentration (IC50) at Acyl-CoA desaturase 1 of 0.0061 µM.

The molecule `CC(C)c1nnc(-c2ccc(N3CCC(Oc4ccccc4C(F)(F)F)CC3)nn2)s1` gave a half-maximal inhibitory concentration (IC50) against Acyl-CoA desaturase 1 of 0.0088 µM.
